Measurements as given in ChEMBL document CHEMBL1833943, “Synthesis and structure-activity relationships of varied ether linker analogues of the antitubercular drug (6S)-2-nitro-6-{[4-(trifluoromethoxy)benzyl]oxy}-6,7-dihydro-5h-imidazo[2,1-b][1,3]oxazine (PA-824)” (J Med Chem, 2011).
In brackets after ≈: the same amount, converted by molar mass.

How the values were obtained:
[1] = Aqueous solubility of the compound in water at pH 7 by HPLC analysis; assay type: physicochemical
Summary of the method: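 Solubility measured in water at pH 7 and 20 °C, quantified by HPLC.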

[2] = system: Mycobacterium tuberculosis; experiment: Antituberculosis activity against Mycobacterium tuberculosis H37Rv under aerobic conditions by microplate alamar blue assay; assay type: functional
[3] = system: Mycobacterium tuberculosis; experiment: Antituberculosis activity against Mycobacterium tuberculosis H37Rv under anaerobic conditions by fluorescence based low-oxygen-recovery assay; assay type: functional
[4] = Metabolic stability in human liver microsomes at 1 uM measured as compound remaining after 1 hr by LC/MS/MS analysis; assay type: ADME, Microsome; details: read-out: Stability
[5] = Metabolic stability in CD1 mouse liver microsomes at 1 uM measured as compound remaining after 1 hr by LC/MS/MS analysis; assay type: ADME, Microsome; details: read-out: Stability
[6] = system: Mycobacterium tuberculosis; experiment: Antituberculosis activity against Mycobacterium tuberculosis H37Rv infected in BALB/c mouse acute infection model assessed as fold reduction in bacterial CFU in lungs at 100 mg/kg, po administered for 5 days a week for 3 weeks beginning on day 11 postinfection relative to PA-824; assay type: functional
Summary of the method: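 Mice with acute M. tb infection dosed orally at 100 mg/kg daily, 5 days each week, standard 3 week assay. Lung CFUs counted. Value is the fold CFU decrease for the compound divided by the fold CFU decrease for the internal reference standard run in the same experiment.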

[7] = Stability of the compound in antimycobacterial activity assay condition assessed as parent compound level; assay type: ADME
[8] = AUC (0 to infinity) in plasma of CD1 mouse at 40 mg/kg, po; assay type: ADME, organism-based; parameters: time infinity, dose 40 mg/kg, route oral
Summary of the method: (§1)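 Mice given a single oral dose of 40 mg/kg; drug levels followed over time in plasma and lung tissue to derive half-life, Cmax and AUC for each matrix.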

[9] = Cmax in plasma of CD1 mouse at 40 mg/kg, po; assay type: ADME, organism-based; parameters: dose 40 mg/kg, route oral; summary of the method: as §1
[10] = Half life in plasma of CD1 mouse at 40 mg/kg, po; assay type: ADME, organism-based; parameters: dose 40 mg/kg, route oral
[11] = AUC (0 to infinity) in lung of CD1 mouse at 40 mg/kg, po; assay type: ADME, organism-based; parameters: time infinity, dose 40 mg/kg, route oral; summary of the method: as §1
[12] = Cmax in lung of CD1 mouse at 40 mg/kg, po; assay type: ADME, organism-based; parameters: dose 40 mg/kg, route oral; summary of the method: as §1
[13] = Half life in the lung of CD1 mouse at 40 mg/kg, po; assay type: ADME, organism-based; parameters: dose 40 mg/kg, route oral; summary of the method: as §1
[14] = Ratio of AUC (0 to infinity) in lung of CD1 mouse to AUC (0 to infinity) in plasma of CD1 mouse at 40 mg/kg, po; assay type: ADME, organism-based; parameters: dose 40 mg/kg, route oral; details: read-out: Ratio AUC
[15] = system: Mycobacterium tuberculosis; experiment: Antituberculosis activity against Mycobacterium tuberculosis H37Rv infected in BALB/c mouse chronic infection model assessed as fold reduction in bacterial CFU in lungs at 100 mg/kg, po administered for 5 days a week for 3 weeks beginning on day 70 postinfection relative to OPC-67683; assay type: functional
Summary of the method: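 Chronic M. tb infection model with dosing starting ~70 days post infection, once bacteria are in a plateau phase of growth. Oral 100 mg/kg daily, 5 days/week, 3 weeks. Lung CFUs counted. Value is the fold CFU reduction for the compound relative to the fold reduction for the reference agent.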

[16] = Aqueous solubility of the compound in 0.1 M hydrochloric acid at pH 1 by HPLC analysis; assay type: physicochemical
[17] = Metabolic stability in human liver microsomes at 1 uM measured as compound remaining after 45 mins by LC/MS/MS analysis; assay type: ADME, Microsome; details: read-out: Stability
Mus musculus = experiment: Toxicity in Mycobacterium tuberculosis H37Rv infected BALB/c mouse at 100 mg/kg, po administered for 5 days a week for 3 weeks beginning on day 11 postinfection; assay type: organism-based; parameters: dose 100 mg/kg, route oral; details: in vivo

SMILES	solubility [1]	MIC [2]	MIC [3]	remaining at 1 h, 1 µM [4]	remaining at 1 h, 1 µM [5]	fold change (FC) [6]	Stability [7]	further results
O=[N+]([O-])c1cn2c(n1)OC[C@@H](OCCOc1ccc(OC(F)(F)F)cc1)C2	50 µg/mL (≈ 128 µM)	0.04 µM (≈ 0.0156 µg/mL)	5.1 µM (≈ 1.99 µg/mL)	85%	66%	1.3	–	–
O=[N+]([O-])c1cn2c(n1)OC[C@@H](OC/C=C/c1ccc(OCc3ccccc3)cc1)C2	0.06 µg/mL (≈ 0.147 µM)	0.16 µM (≈ 0.0652 µg/mL)	1.3 µM (≈ 0.53 µg/mL)	–	–	–	< 50%	–
O=[N+]([O-])c1cn2c(n1)OC[C@@H](OCC#Cc1ccc(OC(F)(F)F)cc1)C2	0.77 µg/mL (≈ 2.01 µM)	0.12 µM (≈ 0.046 µg/mL)	3.4 µM (≈ 1.3 µg/mL)	–	–	–	< 50%	–
O=[N+]([O-])c1cn2c(n1)OC[C@@H](OCC#Cc1ccc(OCc3ccccc3)cc1)C2	0.43 µg/mL (≈ 1.06 µM)	0.09 µM (≈ 0.0365 µg/mL)	3.5 µM (≈ 1.42 µg/mL)	–	–	–	< 50%	–
O=[N+]([O-])c1cn2c(n1)OC[C@@H](OCCCC#Cc1ccc(OC(F)(F)F)cc1)C2	0.09 µg/mL (≈ 0.219 µM)	0.05 µM (≈ 0.0206 µg/mL)	1.9 µM (≈ 0.782 µg/mL)	69%	24%	4.9	< 50%	AUC(0-inf) [8]: 12600 ng·h/mL; Cmax [9]: 2540 ng/mL; half-life [10]: 1.6 h; AUC(0-inf) [11]: 7570 ng·h/mL; Cmax [12]: 2720 ng/mL; half-life [13]: 1.4 h; Kp [14]: 0.6
O=[N+]([O-])c1cn2c(n1)OC[C@@H](OCCCc1ccc(-c3ccc(OC(F)(F)F)cc3)cc1)C2	1.7 µg/mL (≈ 3.67 µM)	0.15 µM (≈ 0.0695 µg/mL)	3.8 µM (≈ 1.76 µg/mL)	88%	91%	1.5	–	fold change (FC) [15]: 0.025; AUC(0-inf) [8]: 13300 ng·h/mL; Cmax [9]: 990 ng/mL; half-life [10]: 4.4 h; AUC(0-inf) [11]: 29500 ng·h/mL; Cmax [12]: 10100 ng/mL; Kp [14]: 2.2
O=[N+]([O-])c1cn2c(n1)OC[C@@H](OCCOc1ccc(-c3ccc(OC(F)(F)F)cc3)cc1)C2	0.68 µg/mL (≈ 1.46 µM)	0.055 µM (≈ 0.0256 µg/mL)	1.6 µM (≈ 0.745 µg/mL)	90%	70%	1.4	–	–
O=[N+]([O-])c1cn2c(n1)OC[C@@H](OCCOc1ccc(-c3ccc(OC(F)(F)F)cc3)cn1)C2	0.79 µg/mL (≈ 1.69 µM)	0.04 µM (≈ 0.0187 µg/mL)	2.5 µM (≈ 1.17 µg/mL)	–	–	–	< 50%	–
O=[N+]([O-])c1cn2c(n1)OC[C@@H](OCC#Cc1ccc(-c3ccc(OC(F)(F)F)cc3)cc1)C2	0.07 µg/mL (≈ 0.152 µM)	–	–	93%	85%	89	–	fold change (FC) [15]: 1.6; AUC(0-inf) [8]: 10000 ng·h/mL; Cmax [9]: 570 ng/mL; half-life [10]: 7.5 h; AUC(0-inf) [11]: 13600 ng·h/mL; Cmax [12]: 760 ng/mL; half-life [13]: 12.3 h; Kp [14]: 1.4
O=[N+]([O-])c1cn2c(n1)OC[C@@H](OCC#Cc1cccc(-c3ccc(OC(F)(F)F)cc3)c1)C2	0.27 µg/mL (≈ 0.588 µM)	0.11 µM (≈ 0.0505 µg/mL)	1.3 µM (≈ 0.597 µg/mL)	94%	89%	6.4	–	AUC(0-inf) [8]: 35800 ng·h/mL; Cmax [9]: 1660 ng/mL; half-life [10]: 14.7 h; AUC(0-inf) [11]: 257000 ng·h/mL; Cmax [12]: 12900 ng/mL; half-life [13]: 14.1 h; Kp [14]: 7.2
O=[N+]([O-])c1cn2c(n1)OC[C@@H](OCC#Cc1ccc(-c3ccc(OC(F)(F)F)cc3)cn1)C2	0.05 µg/mL (≈ 0.109 µM)	0.025 µM (≈ 0.0115 µg/mL)	0.35 µM (≈ 0.161 µg/mL)	89%	86%	0.91	–	–
O=[N+]([O-])c1cn2c(n1)OC[C@@H](OCC#Cc1ccc(-c3ccc(OC(F)(F)F)cc3)nc1)C2	0.72 µg/mL (≈ 1.56 µM)	0.09 µM (≈ 0.0414 µg/mL)	0.52 µM (≈ 0.239 µg/mL)	93%	90%	1	–	solubility [16]: 4 µg/mL (≈ 8.69 µM)
O=[N+]([O-])c1cn2c(n1)OC[C@@H](OCCCC#Cc1ccc(-c3ccc(OC(F)(F)F)cc3)cc1)C2	–	0.055 µM (≈ 0.0268 µg/mL)	> 128 µM	–	–	–	Unstable	–
C[C@@H](O[C@@H]1COc2nc([N+](=O)[O-])cn2C1)c1ccc(OC(F)(F)F)cc1	–	–	–	–	–	–	–	remaining at 0.75 h, 1 µM [17]: 60%
C[C@H](O[C@@H]1COc2nc([N+](=O)[O-])cn2C1)c1ccc(OC(F)(F)F)cc1	–	–	–	–	–	–	–	remaining at 0.75 h, 1 µM [17]: 73%
O=[N+]([O-])c1cn2c(n1)OC[C@@H](Oc1ccc(-c3ccc(OC(F)(F)F)cc3)cn1)C2	0.24 µg/mL (≈ 0.568 µM)	0.39 µM (≈ 0.165 µg/mL)	12 µM (≈ 5.07 µg/mL)	96%	93%	0.17	–	–
CC(O[C@@H]1COc2nc([N+](=O)[O-])cn2C1)c1ccc(-c2ccc(OC(F)(F)F)cc2)cc1 (some centres not stated)	0.84 µg/mL (≈ 1.87 µM)	0.19 µM (≈ 0.0854 µg/mL)	1.5 µM (≈ 0.674 µg/mL)	100%	92%	–	–	Activity (Mus musculus): Toxic
O=[N+]([O-])c1cn2c(n1)OC[C@@H](Oc1ccc(-c3ccc(OC(F)(F)F)cc3)cc1)C2	0.33 µg/mL (≈ 0.783 µM)	0.09 µM (≈ 0.0379 µg/mL)	1.1 µM (≈ 0.463 µg/mL)	–	–	8.1	–	AUC(0-inf) [8]: 102000 ng·h/mL; Cmax [9]: 1860 ng/mL; half-life [10]: 37.9 h; AUC(0-inf) [11]: 347000 ng·h/mL; Cmax [12]: 15800 ng/mL; half-life [13]: 15.3 h; Kp [14]: 3.4
O=[N+]([O-])c1cn2c(n1)OC[C@@H](Oc1cc(-c3ccc(OC(F)(F)F)cc3)ccn1)C2	0.13 µg/mL (≈ 0.308 µM)	5.1 µM (≈ 2.15 µg/mL)	87 µM (≈ 36.7 µg/mL)	–	–	–	< 50%	–
O=[N+]([O-])c1cn2c(n1)OC[C@@H](Oc1cc(-c3ccc(OC(F)(F)F)cc3)ncn1)C2	0.88 µg/mL (≈ 2.08 µM)	2.1 µM (≈ 0.889 µg/mL)	–	–	–	–	< 50%	–
O=[N+]([O-])c1cn2c(n1)OC[C@@H](OCc1ccc(-c3ccc(OC(F)(F)F)cc3)cc1)C2	–	–	–	–	–	–	–	fold change (FC) [15]: 0.86; half-life [13]: 12.8 h
O=[N+]([O-])c1cn2c(n1)OC[C@@H](OCc1ccc(OC(F)(F)F)cc1)C2 [PRETOMANID]	–	–	–	–	–	–	–	remaining at 0.75 h, 1 µM [17]: 93%; fold change (FC) [15]: 0.14
